Assay results as given in ChEMBL document CHEMBL4311983, “Development of chalcone-O-alkylamine derivatives as multifunctional agents against Alzheimer's disease” (Eur J Med Chem, 2019).

Columns and labels:
[1] = molecular target: T1, Cholinesterase (Homo sapiens, UniProt P06276); experiment: Inhibition of BuChE (unknown origin)
[2] = Inhibition of Cu2+-induced amyloid beta (1 to 42 residues) aggregation at 25 uM after 24 hrs by thioflavin T-based fluorescence assay relative to control
Procedure, shortened: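 Aβ1-42 (25 μM final) with Cu2+ (25 μM final) in 20 mM HEPES pH 6.6, 150 NaCl, ± compound 25 μM final, 37 °C for 24 h; 5 μM ThT in 50 mM glycine-NaOH pH 8.50 added; ex 446/em 490 nm; triplicate.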

[3] = Disaggregation of Cu2+ induced preformed fibrils of amyloid beta (1 to 42) at 25 uM preincubated with Cu2+ for 24 hrs followed by compound addition and measured after 24 hrs by thioflavin-T based fluorescence assay relative to control
Procedure, shortened: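 Aβ1-42 and Cu2+ (each 25 μM final) in 20 mM HEPES pH 6.6, 150 mM NaCl, preincubated 24 h at 37 °C; compound (25 μM final) added, another 24 h at 37 °C under film; 5 μM ThT in glycine-NaOH added; ex 446/em 490 nm; triplicate.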

[4] = Antioxidant activity assessed as AAPH scavenging activity by ORAC fluorescein assay; format: functional
Procedure, shortened: (§1)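 ORAC-FL in 75 mM phosphate buffer pH 7.40; fluorescein 150 nM final plus test antioxidant; Trolox standard at 1-8 μM final; values as Trolox equivalents.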

[5] = molecular target: T2, Amine oxidase [flavin-containing] B (Homo sapiens, UniProt P27338); experiment: Inhibition of MAO-B (unknown origin) relative to control
T2 sequence (P27338 whole entry): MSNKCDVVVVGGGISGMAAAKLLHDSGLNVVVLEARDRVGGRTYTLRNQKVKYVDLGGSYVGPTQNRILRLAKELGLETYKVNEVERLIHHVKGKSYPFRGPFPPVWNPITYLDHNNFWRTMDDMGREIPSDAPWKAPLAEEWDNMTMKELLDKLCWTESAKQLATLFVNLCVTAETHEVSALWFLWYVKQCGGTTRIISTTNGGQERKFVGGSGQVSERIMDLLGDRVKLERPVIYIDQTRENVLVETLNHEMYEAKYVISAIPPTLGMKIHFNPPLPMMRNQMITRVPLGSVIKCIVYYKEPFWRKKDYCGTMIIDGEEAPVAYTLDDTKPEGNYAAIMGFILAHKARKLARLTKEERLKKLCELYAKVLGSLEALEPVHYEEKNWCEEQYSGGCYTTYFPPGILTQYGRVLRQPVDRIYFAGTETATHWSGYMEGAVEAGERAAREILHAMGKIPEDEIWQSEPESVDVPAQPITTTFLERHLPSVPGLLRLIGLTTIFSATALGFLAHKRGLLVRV

[6] = Selectivity index, ratio of IC50 for equine BuChE to IC50 for electric eel AChE
Procedure, shortened: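 Ratio of Ellman-assay IC50 values, BuChE over AChE. Enzymes were equine serum BuChE and electric eel AChE, each at 0.05 U/mL final in pH 8.0 phosphate buffer. Each IC50 is the mean of three independent experiments run in triplicate.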

[7] = molecular target: Amyloid-beta precursor protein (Homo sapiens) (UniProt P05067); experiment: Inhibition of HFIP-pretreated amyloid beta (1 to 42 residues) (unknown origin) self aggregation at 25 uM after 24 hrs by ThT-based fluorescence method relative to control
Chain of Amyloid-beta precursor protein (Homo sapiens) (P05067 whole entry, the tested form may be a part): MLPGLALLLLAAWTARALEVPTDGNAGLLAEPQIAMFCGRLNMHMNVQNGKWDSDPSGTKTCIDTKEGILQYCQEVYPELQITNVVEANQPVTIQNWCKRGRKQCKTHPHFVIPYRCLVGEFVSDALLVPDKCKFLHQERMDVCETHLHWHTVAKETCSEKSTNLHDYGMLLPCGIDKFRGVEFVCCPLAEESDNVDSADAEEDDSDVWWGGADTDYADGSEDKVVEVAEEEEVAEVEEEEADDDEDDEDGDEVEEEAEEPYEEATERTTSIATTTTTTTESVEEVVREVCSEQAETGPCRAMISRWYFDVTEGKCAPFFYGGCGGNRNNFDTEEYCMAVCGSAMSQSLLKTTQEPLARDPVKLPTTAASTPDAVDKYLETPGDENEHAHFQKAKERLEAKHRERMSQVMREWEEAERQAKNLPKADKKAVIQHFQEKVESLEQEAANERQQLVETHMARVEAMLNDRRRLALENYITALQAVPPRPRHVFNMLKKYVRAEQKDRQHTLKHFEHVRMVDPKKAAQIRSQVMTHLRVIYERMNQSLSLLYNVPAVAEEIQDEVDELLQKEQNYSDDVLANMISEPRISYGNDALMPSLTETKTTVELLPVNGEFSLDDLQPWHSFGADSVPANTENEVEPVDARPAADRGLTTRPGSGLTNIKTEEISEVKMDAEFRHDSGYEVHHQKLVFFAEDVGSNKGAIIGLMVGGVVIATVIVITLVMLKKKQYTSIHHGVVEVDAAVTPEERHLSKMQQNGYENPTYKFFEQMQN
Procedure, shortened: (§2)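 HFIP-treated Aβ1-42, dried, redissolved in DMSO; 25 μM final peptide incubated with 25 μM compound in 50 mM phosphate buffer pH 7.40, 37 °C, 24 h; 5 μM ThT in 50 mM glycine-NaOH pH 8.0 added; fluorescence ex 446/em 490 nm.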

[8] = Antioxidant activity assessed as trolox equivalent of AAPH-induced radical scavenging activity preincubated for 15 mins followed by AAPH addition measured every minute for 120 mins by ORAC fluorescein assay; format: functional; procedure, shortened: as §1
[9] = molecular target: T3, Amine oxidase [flavin-containing] A (Homo sapiens, UniProt P21397); experiment: Inhibition of recombinant human MAO-A expressed in baculovirus infected BTI insect cells at 10 uM using kynuramine as substrate after 30 mins by fluorescence based assay relative to control; settings: 0.5 h
T3 sequence (P21397 whole entry): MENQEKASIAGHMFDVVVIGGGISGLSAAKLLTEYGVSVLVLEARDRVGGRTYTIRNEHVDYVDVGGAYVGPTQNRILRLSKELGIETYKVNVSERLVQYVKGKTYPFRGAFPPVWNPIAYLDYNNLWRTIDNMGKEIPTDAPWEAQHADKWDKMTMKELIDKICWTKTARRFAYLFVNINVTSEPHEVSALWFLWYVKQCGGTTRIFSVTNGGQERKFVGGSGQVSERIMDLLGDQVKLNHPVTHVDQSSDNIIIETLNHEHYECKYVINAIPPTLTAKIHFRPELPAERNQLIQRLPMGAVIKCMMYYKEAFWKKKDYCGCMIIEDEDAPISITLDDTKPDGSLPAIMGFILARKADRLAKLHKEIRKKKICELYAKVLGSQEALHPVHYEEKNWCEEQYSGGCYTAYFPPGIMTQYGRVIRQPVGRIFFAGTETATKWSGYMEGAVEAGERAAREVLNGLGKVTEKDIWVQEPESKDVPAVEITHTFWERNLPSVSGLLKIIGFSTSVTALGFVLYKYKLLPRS

[10] = molecular target: T4, Acetylcholinesterase (Electrophorus electricus, UniProt O42275); format: single protein
T4 sequence (O42275 whole entry): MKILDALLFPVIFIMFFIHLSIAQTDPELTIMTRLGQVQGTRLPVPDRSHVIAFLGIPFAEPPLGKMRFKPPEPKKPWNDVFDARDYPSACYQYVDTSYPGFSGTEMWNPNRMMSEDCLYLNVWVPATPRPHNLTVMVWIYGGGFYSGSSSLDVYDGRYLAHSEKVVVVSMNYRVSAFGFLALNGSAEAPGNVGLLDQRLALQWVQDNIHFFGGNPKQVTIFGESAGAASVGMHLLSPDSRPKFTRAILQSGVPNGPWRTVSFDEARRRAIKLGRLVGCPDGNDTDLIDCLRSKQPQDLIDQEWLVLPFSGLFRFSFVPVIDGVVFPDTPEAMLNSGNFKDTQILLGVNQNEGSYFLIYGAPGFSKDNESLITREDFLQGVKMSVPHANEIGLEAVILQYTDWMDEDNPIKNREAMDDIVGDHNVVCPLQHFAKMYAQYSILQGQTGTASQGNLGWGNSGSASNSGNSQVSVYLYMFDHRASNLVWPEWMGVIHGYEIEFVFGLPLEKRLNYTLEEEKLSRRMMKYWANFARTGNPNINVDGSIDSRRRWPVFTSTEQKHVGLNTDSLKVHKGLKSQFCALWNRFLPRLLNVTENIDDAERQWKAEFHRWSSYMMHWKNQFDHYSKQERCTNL

[11] = molecular target: Cholinesterase (Equus caballus, UniProt P81908); experiment: Inhibition of equine butyrylcholinesterase using butyrylthiocholine iodide as substrate incubated for 15 mins by Ellman's method
Chain of Cholinesterase (Equus caballus, UniProt P81908) (P81908 whole entry): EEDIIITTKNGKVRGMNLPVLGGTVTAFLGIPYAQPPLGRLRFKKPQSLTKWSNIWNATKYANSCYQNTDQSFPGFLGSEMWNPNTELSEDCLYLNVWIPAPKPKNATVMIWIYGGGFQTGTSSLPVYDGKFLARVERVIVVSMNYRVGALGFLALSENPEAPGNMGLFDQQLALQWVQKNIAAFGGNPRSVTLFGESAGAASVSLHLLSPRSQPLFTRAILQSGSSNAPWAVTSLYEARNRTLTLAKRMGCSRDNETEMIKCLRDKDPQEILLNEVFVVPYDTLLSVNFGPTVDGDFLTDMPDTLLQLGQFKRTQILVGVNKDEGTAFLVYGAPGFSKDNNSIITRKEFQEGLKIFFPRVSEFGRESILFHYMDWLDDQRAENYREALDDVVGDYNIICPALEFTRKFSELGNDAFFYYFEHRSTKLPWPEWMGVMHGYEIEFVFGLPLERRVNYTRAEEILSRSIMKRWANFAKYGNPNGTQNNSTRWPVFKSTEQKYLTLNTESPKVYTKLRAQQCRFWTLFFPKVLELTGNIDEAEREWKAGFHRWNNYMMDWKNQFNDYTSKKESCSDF
Procedure, shortened: (§3)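 Modified Ellman assay in phosphate buffer pH 8.0, with enzyme at 0.05 U/mL final: eel AChE, equine serum BuChE or human serum BuChE. Test compound was added at several concentrations, and blanks lacked enzyme.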

[12] = molecular target: T2, Amine oxidase [flavin-containing] B; experiment: biochemical; format: cell-based
[13] = molecular target: Acetylcholinesterase (Homo sapiens, UniProt P22303); experiment: Inhibition of human AChE using acetylthiocholine iodide as substrate after 15 mins by Ellman's method
Chain of Acetylcholinesterase (Homo sapiens, UniProt P22303) (P22303 whole entry): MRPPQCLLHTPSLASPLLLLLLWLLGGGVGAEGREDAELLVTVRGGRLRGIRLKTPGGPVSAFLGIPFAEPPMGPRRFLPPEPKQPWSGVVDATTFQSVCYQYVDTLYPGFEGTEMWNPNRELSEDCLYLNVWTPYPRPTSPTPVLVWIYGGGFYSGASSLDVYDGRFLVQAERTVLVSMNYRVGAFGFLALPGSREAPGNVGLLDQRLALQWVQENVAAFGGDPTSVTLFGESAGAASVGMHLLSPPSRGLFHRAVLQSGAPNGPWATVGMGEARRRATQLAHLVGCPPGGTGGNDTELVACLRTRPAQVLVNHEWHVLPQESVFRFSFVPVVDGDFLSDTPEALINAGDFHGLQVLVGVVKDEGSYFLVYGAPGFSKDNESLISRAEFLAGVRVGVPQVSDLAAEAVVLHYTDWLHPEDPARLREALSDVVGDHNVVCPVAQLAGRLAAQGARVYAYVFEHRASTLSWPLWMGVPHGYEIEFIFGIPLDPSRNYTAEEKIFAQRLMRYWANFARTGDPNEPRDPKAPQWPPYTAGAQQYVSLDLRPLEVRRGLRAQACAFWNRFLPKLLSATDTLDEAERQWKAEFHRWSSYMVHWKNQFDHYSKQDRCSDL

[14] = molecular target: T1, Cholinesterase; experiment: Inhibition of human BuChE using butyrylthiocholine iodide as substrate incubated for 15 mins by Ellman's method; procedure, shortened: as §3
[15] = molecular target: Amyloid-beta precursor protein (Homo sapiens) (UniProt P05067); experiment: Inhibition of self-induced amyloid beta ( 1 to 42 residues) (unknown origin) aggregation relative to control; settings: concentration not given here; procedure, shortened: as §2
[16] = molecular target: T4, Acetylcholinesterase; experiment: Inhibition of Electric eel AChE; procedure, shortened: as §3
[17] = molecular target: T2, Amine oxidase [flavin-containing] B; experiment: Inhibition of MAO-B (unknown origin)

T1 sequence (P06276 whole entry, the tested form may be a part): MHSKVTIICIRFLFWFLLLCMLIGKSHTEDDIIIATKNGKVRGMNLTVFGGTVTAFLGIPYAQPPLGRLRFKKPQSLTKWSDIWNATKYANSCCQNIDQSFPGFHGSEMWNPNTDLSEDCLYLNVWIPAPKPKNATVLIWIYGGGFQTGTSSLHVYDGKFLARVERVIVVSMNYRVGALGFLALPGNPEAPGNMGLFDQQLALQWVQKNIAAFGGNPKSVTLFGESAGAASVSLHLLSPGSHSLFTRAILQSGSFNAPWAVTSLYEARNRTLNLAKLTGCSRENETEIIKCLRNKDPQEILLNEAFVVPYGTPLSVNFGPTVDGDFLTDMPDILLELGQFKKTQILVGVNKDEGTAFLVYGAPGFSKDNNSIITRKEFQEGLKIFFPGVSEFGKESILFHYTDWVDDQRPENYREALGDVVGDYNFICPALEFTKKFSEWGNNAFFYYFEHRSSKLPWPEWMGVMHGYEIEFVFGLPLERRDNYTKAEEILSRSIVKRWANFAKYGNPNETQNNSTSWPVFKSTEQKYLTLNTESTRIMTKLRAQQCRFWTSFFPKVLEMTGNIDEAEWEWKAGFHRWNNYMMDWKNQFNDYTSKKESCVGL

| Structure (SMILES) | Ratio IC50 [6] | inhibition at 10 µM [9] | IC50 [10] | IC50 [11] | IC50 [12] | also measured |
| --- | --- | --- | --- | --- | --- | --- |
| CCN(C)C(=O)Oc1cccc(/C=C/C(=O)c2ccccc2O)c1 | – | – | – | – | – | IC50 [1]: 3.1 µM |
| COc1cc(/C=C/C(=O)CC(=O)/C=C/c2ccc(O)c(OC)c2)ccc1O | – | – | – | – | – | inhibition [2]: 76.5%; Activity [3]: 56.5% |
| CCN(CC)c1ccc(/C=C/C(=O)c2cc(-c3ccc(C(C)C(=O)OC)cc3F)ccc2O)cc1 (stereo not drawn) | – | – | – | – | – | Activity [4]: 3.3 Trolox eq; inhibition (INH) [5]: 75.5% |
| CCN(CC)CCCCCCOc1ccc(/C=C/C(=O)c2ccc(OCCCCCCN(CC)CC)cc2O)cc1 | 1.1 | 8.7% | 3.7 µM | 4.2 µM | 1.6 µM | inhibition [7]: 63.7%; Activity [8]: 1.1 Trolox eq; inhibition [2]: 84.2% |
| O=C(/C=C/c1ccccc1)c1ccc(OCCCCCCN2CCCC2)cc1O | 2.9 | 9.5% | 4.2 µM | 12.3 µM | 12.7 µM | IC50 [13]: 3.2 µM; IC50 [14]: 15.8 µM |
| CCN(CC)Cc1ccc(/C=C/C(=O)c2ccc(OC)c(OC)c2)cc1O | – | – | – | – | – | inhibition [15]: 55%; IC50 [16]: 0.44 µM; IC50 [17]: 1.21 µM |
| O=C(/C=C/c1ccc(OCCCCCCN2CCCC2)cc1)c1ccccc1O | 5.6 | 15.6% | 8.9 µM | 50.2 µM | 18.5 µM | – |
